Assay results published in paper PMC5061793 (British Journal of Clinical Pharmacology, 2016).
Entries after “also recorded” stand apart in the source; their conditions may differ.

How the values were obtained:
[1] = tested on: patients with mild-to-moderate probable AD; conditions: cited from earlier work
[2] = preclinical studies; cited from earlier work
[3] = Plasma pharmacokinetics after single rising oral doses of BI 409306; type: in vivo, human; conditions: for AUC0–∞ ratio of tablet to solution: EM; for Cl F^−1: geometric mean (gCV%)
Procedure, shortened: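 Healthy males (21–50 y), CYP2C19-genotyped as homozygous EMs or PMs, given single oral doses after a ≥10 h fast: solution 0.5–5 mg, tablets 10–350 mg; PMs given 10 mg, then 100 mg tablet. Tablet/solution crossover at 5 and 50 mg. Plasma sampled −2 h to 24 h (48, 72 h if ≥10 mg). HPLC-MS/MS with isotope-labelled internal standard. Noncompartmental analysis; log-scale ANOVA for formulation and genotype.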

[4] = tested on: healthy male subjects; experiment: Safety and tolerability; type: in vivo, human
Procedure, shortened: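 Randomized, double-blind, placebo-controlled single-dose escalation, 3:1 active:placebo (six and two per group). Males 21–50 y, BMI 18.5–29.9 kg m−2, CYP2C19 EMs or PMs, dosed four per day ≥1 h apart, ≥5 days between levels. Monitored AEs, laboratory tests, physical exam, vital signs, cardiac monitoring, 12-lead ECG and 16-item Bond–Lader 100 mm mood VAS. Investigators rated tolerability on a four-point scale. Descriptive statistics.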

[5] = tested on: rat hippocampal slices; conditions: cited from earlier work
[6] = Urinary excretion after single oral doses of BI 409306; type: in vivo, human; conditions: for fe0–4: urine 0 h to 4 h, geometric mean (gCV%)
Procedure, shortened: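 Drug amounts were measured by HPLC-MS/MS, giving amounts and fractions excreted per interval. Dose proportionality of Ae0–4 was tested by linear regression in EMs and by a mixed-effects linear model in PMs, with a 95% CI on the slope.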

[7] = after administration of 50 mg tablets
[8] = dose levels of 10 mg and 100 mg
[9] = single oral dose 2 mg sol EM (n = 6)
[10] = single oral dose 5 mg sol EM (n = 6)
[11] = single oral dose 5 mg tab EM (n = 6)
[12] = single oral dose 10 mg tab EM (n = 6)
[13] = single oral dose 10 mg tab PM (n = 6)
[14] = single oral dose 50 mg sol EM (n = 8)
[15] = single oral dose 50 mg tab EM (n = 6)
[16] = single oral dose 100 mg tab EM (n = 5)
[17] = single oral dose 100 mg tab PM (n = 6)
[18] = single oral dose 200 mg tab EM (n = 6)
[19] = single oral dose 350 mg tab EM (n = 6)

C[C@@H]1CN(Cc2ncccn2)C[C@H]1c1nc2c(cnn2C2CCOCC2)c(=O)[nH]1 [PF‐04447943, 6‐[(3S,4S)‐4‐methyl‐1‐(pyrimidin‐2‐ylmethyl)pyrrolidin‐3‐yl]‐1‐(tetrahydro‐2H‐pyran‐4‐yl)‐1,5‐dihydro‐4H‐pyrazolo[3,4‐d]pyrimidin‐4‐one]
incidence of severe AEs [1]: comparable to that with placebo

O=c1[nH]c(Cc2ccccn2)nc2c1cnn2C1CCOCC1 [BI 409306]
memory performance [2]: improved memory performance | AUC0–∞ ratio of tablet to solution ([3]; 5 mg dose, 90% CI: 87.6%, 111%): 98.5% | ratio (CYP2C19 PM to EM) of Cmax ([3]; 10 mg dose, 90% CI: 125%, 401%): 224% | ratio (CYP2C19 PM to EM) of AUC0–∞ ([3]; 10 mg dose, 90% CI: 291%, 843%): 496% | AUC0–∞ ratio of tablet to solution ([3]; 50 mg dose, 90% CI: 59.6%, 119%): 84.2% | ratio (CYP2C19 PM to EM) of Cmax ([3]; 100 mg dose, 90% CI: 124%, 421%): 228% | ratio (CYP2C19 PM to EM) of AUC0–∞ ([3]; 100 mg dose, 90% CI: 254%, 677%): 415% | reduction of gMean AUC, tablet versus oral solution [3, 7]: approximately 16% | reduction of gMean Cmax, tablet versus oral solution [3, 7]: approximately 20% | time following dose within which BI 409306 was eliminated ([3]; all DGs): ≤ 24 h | AUC0–∞ in CYP2C19 PMs compared with EMs [3, 8]: 4.1–5.0 fold | Cmax in CYP2C19 PMs compared with EMs [3, 8]: 2.2–2.3 fold | Cl F^−1 ([3]; single oral dose 0.5 mg sol EM (n = 6)): 6770 (50.4) ml min^−1 | Cl F^−1 [3, 9]: 5130 (41.3) ml min^−1 | Cl F^−1 [3, 10]: 3490 (27.0) ml min^−1 | Cl F^−1 [3, 11]: 3540 (32.2) ml min^−1 | Cl F^−1 [3, 12]: 5580 (69.8) ml min^−1 | Cl F^−1 [3, 13]: 1120 (35.5) ml min^−1 | Cl F^−1 ([3]; single oral dose 25 mg tab EM (n = 6)): 3810 (49.4) ml min^−1 | Cl F^−1 [3, 14]: 4130 (42.9) ml min^−1 | Cl F^−1 [3, 15]: 4970 (82.0) ml min^−1 | Cl F^−1 [3, 16]: 3660 (68.5) ml min^−1 | Cl F^−1 [3, 17]: 882 (21.4) ml min^−1 | Cl F^−1 [3, 18]: 2730 (44.4) ml min^−1 | Cl F^−1 [3, 19]: 2350 (17.1) ml min^−1 | AE: Dizziness ([4]; 2 mg sol EM (n = 6)): 1 (16.7) n (%) | AE: Gastrointestinal disorders ([4]; 2 mg sol EM (n = 6)): 1 (16.7) n (%) | AE: Headache ([4]; 2 mg sol EM (n = 6)): 1 (16.7) n (%) | AE: Nausea ([4]; 2 mg sol EM (n = 6)): 1 (16.7) n (%) | AE: Nervous system disorders ([4]; 2 mg sol EM (n = 6)): 2 (33.3) n (%) | AE: Headache ([4]; 5 mg tab EM (n = 6)): 1 (16.7) n (%) | AE: Nervous system disorders ([4]; 5 mg tab EM (n = 6)): 1 (16.7) n (%) | AE: Diarrhoea ([4]; 10 mg tab PM (n = 6)): 1 (16.7) n (%) | AE: Gastrointestinal disorders ([4]; 10 mg tab PM (n = 6)): 1 (16.7) n (%) | AE: Headache ([4]; 10 mg tab PM (n = 6)): 2 (33.3) n (%) | AE: Nervous system disorders ([4]; 10 mg tab PM (n = 6)): 2 (33.3) n (%) | AE: Cardiac disorders ([4]; 50 mg tab EM (n = 6)): 1 (16.7) n (%) | AE: Extrasystoles ([4]; 50 mg tab EM (n = 6)): 1 (16.7) n (%) | AE: Palpitations ([4]; 50 mg tab EM (n = 6)): 1 (16.7) n (%) | AE: Chromatopsia ([4]; 100 mg tab PM (n = 6)): 1 (16.7) n (%) | AE: Eye disorders ([4]; 100 mg tab PM (n = 6)): 2 (33.3) n (%) | AE: Headache ([4]; 100 mg tab PM (n = 6)): 2 (33.3) n (%) | AE: Nervous system disorders ([4]; 100 mg tab PM (n = 6)): 2 (33.3) n (%) | AE: Photopsia ([4]; 100 mg tab PM (n = 6)): 1 (16.7) n (%) | AE: Presyncope ([4]; 100 mg tab PM (n = 6)): 1 (16.7) n (%) | AE: Headache ([4]; 200 mg tab EM (n = 6)): 1 (16.7) n (%) | AE: Nervous system disorders ([4]; 200 mg tab EM (n = 6)): 2 (33.3) n (%) | AE: Photophobia ([4]; 200 mg tab EM (n = 6)): 1 (16.7) n (%) | AE: Photopsia ([4]; 200 mg tab EM (n = 6)): 2 (33.3) n (%) | AE: Somnolence ([4]; 200 mg tab EM (n = 6)): 1 (16.7) n (%) | AE: Blurred vision ([4]; 350 mg tab EM (n = 6)): 1 (16.7) n (%) | AE: Cardiac disorders ([4]; 350 mg tab EM (n = 6)): 1 (16.7) n (%) | AE: Chromatopsia ([4]; 350 mg tab EM (n = 6)): 1 (16.7) n (%) | AE: Dry mouth ([4]; 350 mg tab EM (n = 6)): 1 (16.7) n (%) | AE: Gastrointestinal disorders ([4]; 350 mg tab EM (n = 6)): 2 (33.3) n (%) | AE: Nausea ([4]; 350 mg tab EM (n = 6)): 1 (16.7) n (%) | AE: Nervous system disorders ([4]; 350 mg tab EM (n = 6)): 1 (16.7) n (%) | AE: Photophobia ([4]; 350 mg tab EM (n = 6)): 1 (16.7) n (%) | AE: Photopsia ([4]; 350 mg tab EM (n = 6)): 2 (33.3) n (%) | AE: Sinus tachycardia ([4]; 350 mg tab EM (n = 6)): 1 (16.7) n (%) | AE: Somnolence ([4]; 350 mg tab EM (n = 6)): 1 (16.7) n (%) | dose up to which generally safe and well tolerated ([4]; CYP2C19 EM healthy male subjects): up to 350 mg | subjects with headache ([4]; CYP2C19 EMs treated with BI 409306, all dose groups): three | subjects with photophobia/increased sensitivity to light ([4]; CYP2C19 EMs, all dose groups): three | subjects with photopsia/flashing lights ([4]; CYP2C19 EMs, all dose groups): five | dose up to which generally safe and well tolerated ([4]; CYP2C19 PM healthy male subjects): up to 100 mg | subjects with headache ([4]; CYP2C19 PMs treated with BI 409306 (10 mg and 100 mg)): four | intensity of AEs ([4]; all AEs): mild to moderate | B&L VAS scores: effects on mood, vigilance or stress levels ([4]; data not shown): no clinically relevant effects; also recorded: did not reveal any clinically relevant effects | abnormalities in laboratory results, ECG findings or vital signs ([4]; exception: one episode of transient sinus tachycardia): No relevant abnormalities | overall safety and tolerability ([4]; healthy male subjects, single rising doses): generally safe and well tolerated | onset of nervous system and eye disorder AEs after administration ([4]; most frequently reported AEs): 20 to 30 min | time within which AEs mostly resolved ([4]; nervous system and eye disorders): 1 to 2 h | serious AEs ([4]; single doses 0.5–350 mg, EMs and PMs): No serious AEs occurred; also recorded: No serious AEs were reported | highest (maximum) tolerated dose ([4]; single oral dose, CYP2C19 EMs): 350 mg | synaptic plasticity (LTP) [5]: enhancement of LTP | urinary excretion of BI 409306 ([6]; CYP2C19 EMs): < 2 % of the dose | dose proportionality exponent β of the power model for Ae0–4 ([6]; CYP2C19 EMs, entire dose range, 95% CI: 0.98, 1.12): 1.05 | urinary excretion of BI 409306 ([6]; CYP2C19 PMs): up to 2.68 % of the dose | fe0–4 [6, 9]: 0.483 (46.5) % | fe0–4 [6, 10]: 0.583 (26.0) % | fe0–4 [6, 11]: 0.611 (24.2) % | fe0–4 [6, 12]: 0.461 (60.2) % | fe0–4 [6, 13]: 1.30 (14.3) % | fe0–4 [6, 14]: 0.594 (48.1) % | fe0–4 [6, 15]: 0.523 (56.9) % | fe0–4 [6, 16]: 0.597 (53.0) % | fe0–4 [6, 17]: 1.78 (23.3) % | fe0–4 [6, 18]: 0.676 (48.8) % | fe0–4 [6, 19]: 0.786 (24.0) %
